Measured values reported in ChEMBL document CHEMBL2417436, “Synthesis and biological effects of novel 2-amino-3-(4-chlorobenzoyl)-4-substituted thiophenes as allosteric enhancers of the A1 adenosine receptor” (Eur J Med Chem, 2013).

What was measured:
[1] = target: T1, Adenosine receptor A3 (Homo sapiens) (UniProt P0DMS8); assay: Displacement of [3H]MRE-3008-F20 from human adenosine A3 receptor expressed in CHO cells at 10 uM after 120 mins by scintillation counting
T1 sequence (whole entry): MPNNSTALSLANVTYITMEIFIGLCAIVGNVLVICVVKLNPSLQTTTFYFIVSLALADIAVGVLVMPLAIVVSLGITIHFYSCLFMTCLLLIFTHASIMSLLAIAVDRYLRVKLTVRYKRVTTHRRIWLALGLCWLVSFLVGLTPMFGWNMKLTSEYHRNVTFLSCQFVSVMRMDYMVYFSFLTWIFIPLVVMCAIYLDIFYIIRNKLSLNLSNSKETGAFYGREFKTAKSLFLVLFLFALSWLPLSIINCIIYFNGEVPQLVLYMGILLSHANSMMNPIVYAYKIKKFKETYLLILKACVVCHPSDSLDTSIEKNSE

[2] = target: T2, Adenosine receptor A1 (Homo sapiens) (UniProt P30542); assay: Allosteric enhancement of human adenosine A1 receptor expressed in CHO cells assessed as inhibition of forskolin-induced cAMP production at 10 uM after 10 mins; assay type: functional, cell-based
T2 sequence (whole entry): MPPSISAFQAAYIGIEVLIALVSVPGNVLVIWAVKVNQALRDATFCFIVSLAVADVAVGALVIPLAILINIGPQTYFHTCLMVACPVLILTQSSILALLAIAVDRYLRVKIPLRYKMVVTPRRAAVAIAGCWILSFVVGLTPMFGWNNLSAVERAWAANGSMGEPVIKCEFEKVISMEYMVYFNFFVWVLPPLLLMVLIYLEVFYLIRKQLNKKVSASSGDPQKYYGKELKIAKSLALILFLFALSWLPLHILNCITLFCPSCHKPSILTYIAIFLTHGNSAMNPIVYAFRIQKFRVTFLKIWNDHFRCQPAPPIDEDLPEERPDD
Method in brief: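 Whole hA1CHO cells (10⁶/mL) preincubated 10 min at 37 °C in phosphate buffer with adenosine deaminase (1.0 IU/mL) and Ro 20-1724 (0.5 mM). Compound alone at 10 μM for a further 10 min; forskolin 1 μM for 5 min. TCA stop, ether extraction, cAMP by [3H]-cAMP protein-binding competition assay. Expressed as pmol/10⁶ cells; mean ± SEM, three experiments.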

[3] = target: T2, Adenosine receptor A1 (Homo sapiens); assay: Allosteric enhancement of human adenosine A1 receptor expressed in CHO cells assessed as inhibition of CCPA-induced cAMP production at 100 nM after 10 mins; assay type: functional, cell-based
Method in brief: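 Intact hA1CHO cells (10⁶/mL) in phosphate buffer with adenosine deaminase 1.0 IU/mL and Ro 20-1724 0.5 mM, preincubated 10 min at 37 °C. Compound 100 nM plus CCPA 1 pM added for 10 min, then forskolin 1 μM for 5 min. Stopped with cold 6% TCA, ether-extracted. cAMP measured by [3H]-cAMP competition with adrenal binding protein (4 °C, 150 min). pmol/10⁶ cells, mean ± SEM of three.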

[4] = target: T2, Adenosine receptor A1 (Homo sapiens); assay: Allosteric enhancement of human adenosine A1 receptor expressed in CHO cells assessed as increase of CCPA Ki at 10 uM after 90 mins by [3H]DPCPX radioligand binding assay; assay type: cell-based
Method in brief: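 hA1CHO membranes (50 mM Tris-HCl, pH 7.4, adenosine deaminase-treated). [3H]DPCPX 1 nM competed by CCPA (0.01 nM–1 μM) with or without test compound at 10 μM. Triplicate, 90 min at 25 °C. Nonspecific binding taken with 1 μM DPCPX. Filtration, then scintillation counting. Ki by Cheng–Prusoff. Shift = Ki(CCPA)/Ki(CCPA+enhancer). Mean ± SEM, n=3.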

[5] = target: T2, Adenosine receptor A1 (Homo sapiens); assay: Displacement of [3H]DPCPX from human adenosine A1 receptor expressed in CHO cells at 10 uM after 120 mins by scintillation counting
[6] = target: T2, Adenosine receptor A1 (Homo sapiens); assay: Allosteric enhancement of human adenosine A1 receptor expressed in CHO cells assessed as increase of [3H]CCPA Bmax at 10 uM after 90 mins; assay type: cell-based
Method in brief: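 Saturation of [3H]CCPA (0.05–20 nM) on hA1CHO membranes in 50 mM Tris-HCl, pH 7.4, with or without compound at final 10 μM. Triplicate, 25 °C, 90 min. Nonspecific binding defined with 1 μM R-PIA. Filter-bound radioactivity counted. KD and Bmax fitted by weighted nonlinear least squares; Bmax shift versus control. Mean ± SEM, n=3.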

[7] = target: Adenosine receptor A2a (Homo sapiens) (UniProt P29274); assay: Displacement of [3H]ZM 241385 from human adenosine A2A receptor expressed in CHO cells at 10 uM after 60 mins by scintillation counting; assay type: cell-based
Method in brief: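 hA2ACHO membranes in 50 mM Tris HCl, 10 mM MgCl2, pH 7.4, 4 °C for 60 min. [3H]ZM 241385 given as 1 nM in methods and 2 nM in table footnote. Compound at 10 μM from 100-fold DMSO stock, 1% DMSO final. Nonspecific binding with 1 μM ZM 241385. Filtration and scintillation counting. Percent inhibition of control specific binding, ±SEM, n=3.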

Chain of Adenosine receptor A2a (Homo sapiens) (P29274 whole entry): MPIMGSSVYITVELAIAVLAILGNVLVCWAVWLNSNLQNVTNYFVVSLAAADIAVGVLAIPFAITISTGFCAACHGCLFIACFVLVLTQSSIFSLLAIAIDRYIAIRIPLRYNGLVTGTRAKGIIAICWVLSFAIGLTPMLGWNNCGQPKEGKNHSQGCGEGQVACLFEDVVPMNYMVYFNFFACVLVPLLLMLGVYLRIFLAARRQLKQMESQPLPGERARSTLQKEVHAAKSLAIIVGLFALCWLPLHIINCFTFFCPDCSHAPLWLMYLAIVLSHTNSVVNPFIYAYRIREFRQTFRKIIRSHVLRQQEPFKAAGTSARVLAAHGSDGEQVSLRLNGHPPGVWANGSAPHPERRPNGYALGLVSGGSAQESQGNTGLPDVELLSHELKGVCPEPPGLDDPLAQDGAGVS

Row | Structure (SMILES) | inhibition [1] | inhibition [2] | inhibition [3] | fold change (FC) [4] | inhibition [5] | fold change (FC) [6] | inhibition [7]
1 | Nc1scc(CN2CCn3c(cc4cc(F)ccc43)C2)c1C(=O)c1ccc(Cl)cc1 | 5% | 69% | 65% | 7.2 | 0% | 8.2 | 2%
2 | CCN(Cc1csc(N)c1C(=O)c1ccc(Cl)cc1)c1ccccc1 | 11% | 19% | 18% | 1.9 | 0% | 2.3 | 0%
3 | CN(Cc1ccccc1)Cc1c(-c2ccccc2)sc(N)c1C(=O)c1ccc(Cl)cc1 | 6% | 4% | 11% | 1.1 | 1% | 1.1 | 3%
4 | Cc1ccc2c(c1)OC1(CCN(Cc3csc(N)c3C(=O)c3ccc(Cl)cc3)CC1)O2 | 6% | 48% | 45% | 4.2 | 0% | 5.1 | 3%
5 | Cc1cccc2c1OC1(CCN(Cc3csc(N)c3C(=O)c3ccc(Cl)cc3)CC1)O2 | 5% | 46% | 47% | 4.9 | 2% | 5 | 1%
6 | CC(C)c1ccc(OCc2csc(N)c2C(=O)c2ccc(Cl)cc2)cc1 | 9% | 15% | 18% | 1.5 | 3% | 1.8 | 1%
7 | CN(Cc1csc(N)c1C(=O)c1ccc(Cl)cc1)c1ccccc1 | 9% | 18% | 16% | 2.2 | 1% | 2.4 | 1%
8 | CN(Cc1csc(N)c1C(=O)c1ccc(Cl)cc1)c1ccc(Cl)cc1 | 12% | 22% | 21% | 2.2 | 8% | 2.5 | 0%
9 | Cc1ccc2c(c1)CC1CN(Cc3csc(N)c3C(=O)c3ccc(Cl)cc3)CCN21 (stereo unspecified) | 7% | 3% | 13% | 1 | 6% | 1 | 0%
10 | Nc1scc(CN2CCc3ccccc3C2)c1C(=O)c1ccc(Cl)cc1 | 1% | 41% | 43% | 4.1 | 0% | 4.6 | 3%
11 | Nc1scc(CN2CCN3c4ccccc4CC3C2)c1C(=O)c1ccc(Cl)cc1 (stereo unspecified) | 5% | 71% | 72% | 7.6 | 0% | 8.1 | 3%
12 | CCCCN(C)Cc1c(-c2ccccc2)sc(N)c1C(=O)c1ccc(Cl)cc1 | 5% | 5% | 12% | 1.1 | 1% | 1.1 | 1%
13 | Nc1scc(CN2CCn3c(cc4ccccc43)C2)c1C(=O)c1ccc(Cl)cc1 | 3% | 66% | 62% | 6.6 | 3% | 7.5 | 0%
14 | Nc1scc(COc2ccc(F)cc2)c1C(=O)c1ccc(Cl)cc1 | 8% | 10% | 15% | 1.2 | 1% | 1.2 | 1%
15 | Cn1c2c(c3cc(Cl)ccc31)CN(Cc1csc(N)c1C(=O)c1ccc(Cl)cc1)CC2 | 1% | 24% | 28% | 2.6 | 1% | 2.8 | 0%
16 | Nc1scc(CN2CCC3(CC2)Oc2ccccc2O3)c1C(=O)c1ccc(Cl)cc1 | 5% | 45% | 43% | 4.7 | 1% | 5.1 | 1%
17 | Nc1scc(CSc2ccccc2)c1C(=O)c1ccc(Cl)cc1 | 5% | 18% | 21% | 2 | 1% | 2.2 | 1%
18 | C=CCN(CC=C)Cc1c(Br)sc(N)c1C(=O)c1ccc(Cl)cc1 | 8% | 8% | 13% | 1.2 | 6% | 1.2 | 1%
